One assay has as its system Escherichia coli. The experiment in a line: Antibacterial activity against Escherichia coli NIHJ. It is filed as functional. The gist of the method: (§1)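 MIC determined by agar dilution. Strains as listed on each line.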
The subject of another assay is Bacillus subtilis. Put plainly: Antibacterial activity against Bacillus subtilis ATCC 6633. Type of assay: functional. The gist of the method:
as §1

Another assay deals with Canis familiaris. Put plainly: Evaluated for gastrointestinal motor stimulating (GMS) activity in dog estimated in vivo by 2 x 2 points parallel line assay. Activity of EM-A was assumed to be 1. It is filed as functional, Canis lupus familiaris. The gist of the method: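 Fasted conscious dogs carried chronically implanted serosal force transducers recording circular muscle contraction in the gastric body, antrum and small intestine. Dosing was an intravenous bolus 10–15 min after interdigestive gastric contractions ended. Antral contractile waves were integrated for 10 min from injection. Relative potency came from a 2 × 2 parallel line assay with five animals per dose, using EM as the reference in each assay.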

The next assay has as its system Bacillus cereus. The experiment in a line: Antibacterial activity against Bacillus cereus IFO 3001. Type of assay: functional. The gist of the method: as §1
For the next assay, the system named is Klebsiella pneumoniae. Put plainly: Antibacterial activity against Klebsiella pneumoniae ATCC 10031. It is filed as functional. The gist of the method: as §1
The next assay deals with Staphylococcus aureus. Put plainly: Antibacterial activity against Staphylococcus aureus ATCC 6538P. It is filed as functional. An outline of the steps:
as §1

Among the data in ChEMBL document CHEMBL1123915, “Macrolides with gastrointestinal motor stimulating activity” (1987) are MIC and GMS activity values, retold here.

Values after ≈ are worked out from the molar mass of the structure shown.

What is called MIC is the smallest concentration in the dilution series that meets the test's criterion for growth inhibition. Read a low MIC as inhibition by little substance. Take `C=CC[N+](C)(C)C1CC(C)OC(O[C@@H]2C(C)C(OC3CC(C)(OC)C(O)C(C)O3)C(C)C(=O)OC(CC)[C@@](C)(O)[C@H](O)[C@@H](C)C3O[C@@]2(C)C[C@H]3C)C1O.[Br-]` (stereo not given in full): the minimal inhibitory concentration (MIC) is more than 100 µg/mL against Escherichia coli; 100 µg/mL against Bacillus subtilis; 100 µg/mL against Bacillus cereus; more than 100 µg/mL against Klebsiella pneumoniae; 100 µg/mL against Staphylococcus aureus. Besides, the GMS activity in the assay with Canis familiaris was 115.
With `CC[C@H]1OC(=O)[C@H](C)[C@@H](O[C@H]2C[C@@](C)(OC)[C@@H](O)[C@H](C)O2)[C@H](C)[C@@H](O[C@@H]2O[C@H](C)C[C@H](N(C)C)[C@H]2O)[C@@]2(C)CC(C)=C(O2)[C@H](C)[C@@H](O)[C@]1(C)O`, the MIC with Escherichia coli was more than 100 µg/mL; with Bacillus subtilis, 25 µg/mL (≈ 34.9 µM); against Bacillus cereus, 25 µg/mL (≈ 34.9 µM); in the assay with Klebsiella pneumoniae it was more than 100 µg/mL; against Staphylococcus aureus, 50 µg/mL (≈ 69.8 µM). Moreover, the GMS activity in the assay with Canis familiaris is given as 10.
Take `CCC1OC(=O)C(C)C(OC2CC(C)(OC)C(O)C(C)O2)C(C)[C@@H](OC2OC(C)CC([N+](C)(C)C)C2O)[C@]2(C)C[C@@H](C)C(O2)[C@H](C)[C@@H](O)[C@]1(C)O.[I-]` (stereo not given in full): the MIC against Escherichia coli, in the assay with Bacillus subtilis, with Bacillus cereus, in the assay on Klebsiella pneumoniae and against Staphylococcus aureus was more than 100 µg/mL each time. Besides, the GMS activity in the assay with Canis familiaris is 65.
As to `C=CC[N+](C)(C)[C@@H]1C[C@@H](C)O[C@@H](O[C@@H]2C(C)C(O[C@H]3C[C@@](C)(OC)[C@@H](O)[C@@H](C)O3)C(C)C(=O)OC(CC)[C@@](C)(O)[C@H](O)[C@@H](C)C3=C(C)C[C@]2(C)O3)[C@@H]1O.[Br-]` (stereo not given in full), the MIC against Escherichia coli is more than 100 µg/mL; with Bacillus subtilis it was more than 100 µg/mL; against Bacillus cereus, more than 100 µg/mL; in the assay with Klebsiella pneumoniae, more than 100 µg/mL; in the assay with Staphylococcus aureus, 100 µg/mL. Also, the GMS activity with Canis familiaris was 256.
Consider `C#CC[N+](C)(C)C1CC(C)OC(O[C@@H]2C(C)C(OC3CC(C)(OC)C(O)C(C)O3)C(C)C(=O)OC(CC)[C@@](C)(O)[C@H](O)[C@@H](C)C3O[C@@]2(C)C[C@H]3C)C1O.[Br-]` (stereo not given in full), for which the MIC against Escherichia coli, against Bacillus subtilis, in the assay with Bacillus cereus, with Klebsiella pneumoniae and with Staphylococcus aureus was more than 100 µg/mL throughout. In addition, the GMS activity in the assay with Canis familiaris is 202.
As to `CCC1OC(=O)C(C)C(O[C@H]2C[C@@](C)(OC)[C@@H](O)[C@@H](C)O2)C(C)[C@@H](O[C@@H]2O[C@H](C)C[C@@H]([N+](C)(C)CC)[C@H]2O)[C@]2(C)CC(C)=C(O2)[C@H](C)[C@@H](O)[C@]1(C)O.[I-]` (stereo not given in full), the MIC in the assay with Escherichia coli, with Bacillus subtilis, in the assay on Bacillus cereus, against Klebsiella pneumoniae and in the assay on Staphylococcus aureus was more than 100 µg/mL each time. For the same molecule, the GMS activity in the assay on Canis familiaris is reported as 111.
Turning to `C#CC[N+](C)(C)[C@@H]1C[C@@H](C)O[C@@H](O[C@@H]2C(C)C(O[C@H]3C[C@@](C)(OC)[C@@H](O)[C@@H](C)O3)C(C)C(=O)OC(CC)[C@@](C)(O)[C@H](O)[C@@H](C)C3=C(C)C[C@]2(C)O3)[C@@H]1O.[Br-]` (stereo not given in full), the MIC in the assay on Escherichia coli was more than 100 µg/mL; in the assay on Bacillus subtilis it was 100 µg/mL; against Bacillus cereus, 100 µg/mL; in the assay on Klebsiella pneumoniae, more than 100 µg/mL; in the assay on Staphylococcus aureus, 100 µg/mL. Further, in the assay on Canis familiaris, the GMS activity is 2890.
Consider `CC[C@H]1OC(=O)[C@H](C)[C@@H](O[C@H]2C[C@@](C)(OC)[C@@H](O)[C@H](C)O2)[C@H](C)[C@@H](O[C@@H]2O[C@H](C)C[C@H](N(C)C)[C@H]2O)[C@](C)(O)C[C@@H](C)C(=O)[C@H](C)[C@@H](O)[C@]1(C)O` [ERYTHROMYCIN], for which the MIC with Escherichia coli was found to be 12.5 µg/mL (≈ 17 µM); in the assay on Bacillus subtilis, 0.1 µg/mL (≈ 0.136 µM); with Bacillus cereus, 0.1 µg/mL (≈ 0.136 µM); in the assay with Klebsiella pneumoniae, 6.25 µg/mL (≈ 8.52 µM); against Staphylococcus aureus, 0.2 µg/mL (≈ 0.273 µM). Also, the GMS activity with Canis familiaris is 1.
For `CCC1OC(=O)C(C)C(O[C@H]2C[C@@](C)(OC)[C@@H](O)[C@@H](C)O2)C(C)[C@@H](O[C@@H]2O[C@H](C)C[C@@H](N(C)CC)[C@H]2O)[C@]2(C)CC(C)=C(O2)[C@H](C)[C@@H](O)[C@]1(C)O` (stereo not given in full), the MIC in the assay on Escherichia coli, in the assay with Bacillus subtilis, with Bacillus cereus, in the assay on Klebsiella pneumoniae and in the assay on Staphylococcus aureus was more than 100 µg/mL in each case. The GMS activity in the assay with Canis familiaris was 18.
As to `CCC1OC(=O)C(C)C(O[C@H]2C[C@@](C)(OC)[C@@H](O)[C@@H](C)O2)C(C)[C@@H](O[C@@H]2O[C@H](C)C[C@@H]([N+](C)(C)C)[C@H]2O)[C@]2(C)CC(C)=C(O2)[C@H](C)[C@@H](O)[C@]1(C)O.[I-]` (stereo not given in full), the MIC against Escherichia coli, in the assay with Bacillus subtilis, in the assay with Bacillus cereus, against Klebsiella pneumoniae and against Staphylococcus aureus was more than 100 µg/mL each time. For the same molecule, the GMS activity with Canis familiaris was 21.
